Test results from ChEMBL document CHEMBL1123394, “Systematic synthesis and biological evaluation of alpha- and beta-D-xylofuranosyl nucleosides of the five naturally occurring bases in nucleic acids and related analogues” (J Med Chem, 1986).

Test system: Vero
Test: Concentration required for microscopically detectable alteration of the normal cell morphology in Vero B cells.
Assay type: functional
Conditions: Chlorocebus sabaeus
In short: (§1)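 Host-cell morphology inspected microscopically for detectable alteration, with compounds in growth medium at up to 200 or 400 μg/mL.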

Compound	MCC [µg/mL]
Nc1ncnc2c1ncn2C[C@H](O)CO [(S)-DHPA]	> 400
Cc1cn([C@@H]2O[C@H](CO)[C@@H](O)[C@H]2O)c(=O)[nH]c1=O	> 400
Nc1ncnc2c1ncn2C1O[C@H](CO)[C@H](O)[C@H]1O (stereo not given in full)	> 400

Test system: Vero
Test: Antiviral activity was measured against Parainfluenza virus-3 in african green monkey kidney (Vero B) cells.
Assay type: functional
Conditions: Chlorocebus sabaeus
In short: (§2)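 Inhibition of virus-induced cytopathogenicity scored in cell culture monolayers. Test compounds dissolved in growth medium at 100, 10, or 1 μg/mL or less.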

Compound	MCC [µg/mL]
Nc1ncnc2c1ncn2C[C@H](O)CO [(S)-DHPA]	> 400
Cc1cn([C@@H]2O[C@H](CO)[C@@H](O)[C@H]2O)c(=O)[nH]c1=O	> 400
Nc1ncnc2c1ncn2C1O[C@H](CO)[C@H](O)[C@H]1O (stereo not given in full)	> 400

Test system: WI-38
Test: Concentration required for microscopically detectable alteration of the normal cell morphology in Wi-38 cells.
Assay type: functional
Conditions: Homo sapiens
In short: as §1

Compound	MCC [µg/mL]
Nc1ncnc2c1ncn2C[C@H](O)CO [(S)-DHPA]	> 400
Cc1cn([C@@H]2O[C@H](CO)[C@@H](O)[C@H]2O)c(=O)[nH]c1=O	> 400
Nc1ncnc2c1ncn2C1O[C@H](CO)[C@H](O)[C@H]1O (stereo not given in full)	> 400

Test system: WI-38
Test: Antiviral activity was measured against Rhino virus-9 in human diploid (WI-38) cells.
Assay type: functional
Conditions: not given
In short: as §2

Compound	MCC [µg/mL]
Nc1ncnc2c1ncn2C[C@H](O)CO [(S)-DHPA]	> 400
Cc1cn([C@@H]2O[C@H](CO)[C@@H](O)[C@H]2O)c(=O)[nH]c1=O	> 400
Nc1ncnc2c1ncn2C1O[C@H](CO)[C@H](O)[C@H]1O (stereo not given in full)	> 40

Test system: not listed separately
Test: Antiviral activity was measured against vaccinia virus in rabbit kidney cells.
Assay type: functional
Conditions: Oryctolagus cuniculus
In short: (§3)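 Inhibition of virus-induced cytopathogenicity in cell culture. Compounds were dissolved in growth medium at 100, 10 or 1 μg/mL or less.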

Compound	MCC [µg/mL]
Nc1ncnc2c1ncn2C[C@H](O)CO [(S)-DHPA]	20

Test system: not listed separately
Test: Antiviral activity was measured against Herpes simplex virus (HSV-1 KOS) in rabbit kidney cells.
Assay type: functional
Conditions: Oryctolagus cuniculus
In short: as §3

Compound	MCC [µg/mL]
Nc1ncnc2c1ncn2C[C@H](O)CO [(S)-DHPA]	> 400
Cc1cn([C@@H]2O[C@H](CO)[C@@H](O)[C@H]2O)c(=O)[nH]c1=O	> 400
Nc1ncnc2c1ncn2C1O[C@H](CO)[C@H](O)[C@H]1O (stereo not given in full)	> 400

Test system: Vero
Test: Antiviral activity was measured against Reo virus-1 in african green monkey kidney (Vero B) cells.
Assay type: functional
Conditions: Chlorocebus sabaeus
In short: as §2

Compound	MCC [µg/mL]
Nc1ncnc2c1ncn2C[C@H](O)CO [(S)-DHPA]	100
Cc1cn([C@@H]2O[C@H](CO)[C@@H](O)[C@H]2O)c(=O)[nH]c1=O	> 400
Nc1ncnc2c1ncn2C1O[C@H](CO)[C@H](O)[C@H]1O (stereo not given in full)	> 400

Test system: not listed separately
Test: Antiviral activity was measured against Herpes simplex virus (HSV-2 G) in rabbit kidney cells.
Assay type: functional
Conditions: Oryctolagus cuniculus
In short: as §2

Compound	MCC [µg/mL]
Nc1ncnc2c1ncn2C[C@H](O)CO [(S)-DHPA]	> 400
Cc1cn([C@@H]2O[C@H](CO)[C@@H](O)[C@H]2O)c(=O)[nH]c1=O	> 400
Nc1ncnc2c1ncn2C1O[C@H](CO)[C@H](O)[C@H]1O (stereo not given in full)	> 400

Test system: HeLa
Test: Antiviral activity was measured against vesicular stomatitis virus in HeLa cells.
Assay type: functional
Conditions: Homo sapiens
In short: as §3

Compound	MCC [µg/mL]
Nc1ncnc2c1ncn2C[C@H](O)CO [(S)-DHPA]	70

Test system: not listed separately
Test: Concentration required for microscopically detectable alteration of the normal cell morphology in PRK cells.
Assay type: functional
Conditions: Oryctolagus cuniculus
In short: as §1

Compound	MCC [µg/mL]
Nc1ncnc2c1ncn2C[C@H](O)CO [(S)-DHPA]	> 400
Cc1cn([C@@H]2O[C@H](CO)[C@@H](O)[C@H]2O)c(=O)[nH]c1=O	> 400
Nc1ncnc2c1ncn2C1O[C@H](CO)[C@H](O)[C@H]1O (stereo not given in full)	> 400

Test system: WI-38
Test: Antiviral activity was measured against Rhino virus-1A in human diploid (WI-38) cells.
Assay type: functional
Conditions: not given
In short: as §2

Compound	MCC [µg/mL]
Nc1ncnc2c1ncn2C[C@H](O)CO [(S)-DHPA]	150
Cc1cn([C@@H]2O[C@H](CO)[C@@H](O)[C@H]2O)c(=O)[nH]c1=O	> 400
Nc1ncnc2c1ncn2C1O[C@H](CO)[C@H](O)[C@H]1O (stereo not given in full)	> 400

Test system: Vero
Test: Antiviral activity was measured against forest virus in african green monkey kidney (Vero B) cells.
Assay type: functional
Conditions: Chlorocebus sabaeus
In short: as §2

Compound	MCC [µg/mL]
Nc1ncnc2c1ncn2C[C@H](O)CO [(S)-DHPA]	> 400
Cc1cn([C@@H]2O[C@H](CO)[C@@H](O)[C@H]2O)c(=O)[nH]c1=O	> 400
Nc1ncnc2c1ncn2C1O[C@H](CO)[C@H](O)[C@H]1O (stereo not given in full)	> 400

Test system: HeLa
Test: Concentration required for microscopically detectable alteration of the normal cell morphology in HeLa cells.
Assay type: functional
Conditions: Homo sapiens
In short: as §1

Compound	MCC [µg/mL]
Nc1ncnc2c1ncn2C[C@H](O)CO [(S)-DHPA]	> 400
Cc1cn([C@@H]2O[C@H](CO)[C@@H](O)[C@H]2O)c(=O)[nH]c1=O	> 400
Nc1ncnc2c1ncn2C1O[C@H](CO)[C@H](O)[C@H]1O (stereo not given in full)	> 400

Test system: not listed separately
Test: Antiviral activity was measured against vesicular stomatitis virus in rabbit kidney cells.
Assay type: functional
Conditions: Oryctolagus cuniculus
In short: as §3

Compound	MCC [µg/mL]
Nc1ncnc2c1ncn2C[C@H](O)CO [(S)-DHPA]	20

Test system: Vero
Test: Antiviral activity was measured against Sindbis virus in african green monkey kidney (Vero B) cells.
Assay type: functional
Conditions: Chlorocebus sabaeus
In short: as §2

Compound	MCC [µg/mL]
Nc1ncnc2c1ncn2C[C@H](O)CO [(S)-DHPA]	> 400
Cc1cn([C@@H]2O[C@H](CO)[C@@H](O)[C@H]2O)c(=O)[nH]c1=O	> 400
Nc1ncnc2c1ncn2C1O[C@H](CO)[C@H](O)[C@H]1O (stereo not given in full)	> 400

Test system: Vero
Test: Antiviral activity was measured against Coxsackie virus B4 in african green monkey kidney (Vero B) cells.
Assay type: functional
Conditions: Chlorocebus sabaeus
In short: as §2

Compound	MCC [µg/mL]
Nc1ncnc2c1ncn2C[C@H](O)CO [(S)-DHPA]	100
Cc1cn([C@@H]2O[C@H](CO)[C@@H](O)[C@H]2O)c(=O)[nH]c1=O	> 400
Nc1ncnc2c1ncn2C1O[C@H](CO)[C@H](O)[C@H]1O (stereo not given in full)	> 400

Test system: HeLa
Test: Antiviral activity was measured against Coxsackie virus B4 in HeLa cells.
Assay type: functional
Conditions: Homo sapiens
In short: as §3

Compound	MCC [µg/mL]
Nc1ncnc2c1ncn2C[C@H](O)CO [(S)-DHPA]	> 400
Cc1cn([C@@H]2O[C@H](CO)[C@@H](O)[C@H]2O)c(=O)[nH]c1=O	> 400
Nc1ncnc2c1ncn2C1O[C@H](CO)[C@H](O)[C@H]1O (stereo not given in full)	> 400
